# Legend:
# [1] = target: Adenosine receptor A2a (Homo sapiens) (UniProt P29274); experiment: Displacement of [3H]NECA from human cloned adenosine A2A receptor expressed in CHO cells at 10 uM; format: cell-based
# Procedure, shortened: (§1)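 Radioligand displacement in CHO membranes stably expressing hA1 ([3H]DPCPX, Kd 3 nM) or hA2A ([3H]NECA, Kd 30 nM). Percent inhibition of specific binding at 10 μM. Full curves used five concentrations in triplicate, with IC50 converted to Ki by Cheng-Prusoff.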
# Adenosine receptor A3 [2] = target: T1, Adenosine receptor A3 (Homo sapiens, UniProt P0DMS8); experiment: Displacement of [125I]AB-MECA from human cloned adenosine A3 receptor expressed in CHO cells; format: cell-based
# T1 sequence (P0DMS8 whole entry): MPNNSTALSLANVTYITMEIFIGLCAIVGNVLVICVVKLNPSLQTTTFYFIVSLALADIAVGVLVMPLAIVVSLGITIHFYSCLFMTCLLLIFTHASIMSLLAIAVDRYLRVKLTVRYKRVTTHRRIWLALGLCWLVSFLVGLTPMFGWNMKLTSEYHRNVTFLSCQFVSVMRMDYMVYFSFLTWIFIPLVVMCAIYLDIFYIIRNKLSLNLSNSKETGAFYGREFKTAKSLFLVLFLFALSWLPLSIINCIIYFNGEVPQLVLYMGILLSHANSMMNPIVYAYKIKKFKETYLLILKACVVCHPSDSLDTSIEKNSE
# Procedure, shortened: (§2)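 Membranes from CHO cells stably expressing hA3 AR, labelled with [125I]AB-MECA (Kd 1.4 nM). IC50 from nonlinear regression using five displacer concentrations, each in triplicate. Ki calculated by Cheng-Prusoff, mean ± SEM of four assays. Single-point data are percent inhibition of specific binding at 1 μM.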
# [3] = target: T2, Adenosine receptor A1 (Homo sapiens) (UniProt P30542); experiment: Displacement of [3H]DPCPX from human cloned adenosine A1 receptor expressed in CHO cells at 10 uM; format: cell-based; procedure, shortened: as §1
# T2 sequence (whole entry): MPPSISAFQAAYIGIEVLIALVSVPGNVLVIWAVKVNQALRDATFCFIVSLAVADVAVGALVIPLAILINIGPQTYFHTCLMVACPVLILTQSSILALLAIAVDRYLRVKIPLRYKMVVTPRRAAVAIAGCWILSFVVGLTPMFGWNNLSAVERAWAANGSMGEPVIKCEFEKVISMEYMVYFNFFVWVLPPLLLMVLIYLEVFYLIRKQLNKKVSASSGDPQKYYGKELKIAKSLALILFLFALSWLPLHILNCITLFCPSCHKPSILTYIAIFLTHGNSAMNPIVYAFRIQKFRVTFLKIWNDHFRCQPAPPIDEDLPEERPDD
# Adenosine receptor A3 [4] = target: T1, Adenosine receptor A3; experiment: Antagonist activity at human cloned adenosine A3 receptor expressed in CHO cells assessed as inhibition of […] after 15 mins; format: functional, cell-based
# Procedure, shortened: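 CHO cells stably expressing hA3 plated and grown 48 h. Preincubated 15 min at 37 °C with Ro20-1724 (20 μM) and adenosine deaminase (1 U/mL). Compound (1 nM to 10 μM) given for 15 min at 37 °C, then 100 nM NECA. Reversal of NECA-induced cAMP inhibition measured by [3H]cAMP competitive protein binding assay. IC50 from sigmoid nonlinear regression, means ± SEM of three experiments.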
# [5] = target: T3, Adenosine receptor A2b (Homo sapiens) (UniProt P29275); experiment: Antagonist activity at human cloned adenosine A2B receptor expressed in CHO cells assessed as inhibition of NECA-induced cAMP accumulation at 1 nM to 10 uM after 15 mins; format: functional, cell-based
# T3 sequence (whole entry): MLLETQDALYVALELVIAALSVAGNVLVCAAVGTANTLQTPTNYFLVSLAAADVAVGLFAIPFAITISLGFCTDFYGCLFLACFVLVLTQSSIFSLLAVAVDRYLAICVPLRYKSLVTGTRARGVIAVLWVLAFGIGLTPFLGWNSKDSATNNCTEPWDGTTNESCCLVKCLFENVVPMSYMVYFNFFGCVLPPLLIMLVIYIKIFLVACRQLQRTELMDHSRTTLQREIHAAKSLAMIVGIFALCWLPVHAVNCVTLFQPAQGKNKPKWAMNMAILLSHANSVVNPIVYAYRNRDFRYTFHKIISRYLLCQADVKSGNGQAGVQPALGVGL
# Procedure, shortened: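 Stably transfected CHO cells (~60000) plated and grown 48 h. Preincubated 15 min at 37 °C in DMEM containing Ro20-1724 (20 μM) and adenosine deaminase (1 U/mL). Compound (1 nM to 10 μM) added for 15 min at 37 °C, then 100 nM NECA. Reaction stopped with 0.4 N HCl and lysate neutralised with KOH. cAMP measured by competitive binding to beef adrenal binding protein with [3H]cAMP (2 nM) for 150 min at 4 °C, then filtration. Read-out is percent inhibition of NECA-stimulated cAMP.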
# [6] = target: T4, Adenosine receptor A3 (Homo sapiens) (UniProt P0DMS8); experiment: Displacement of [125I]AB-MECA from human cloned adenosine A3 receptor expressed in CHO cells at 1 uM; format: cell-based; procedure, shortened: as §2
# T4 sequence (whole entry): T1 sequence (P0DMS8 whole entry)
# [7] = Displacement of [3H]CGS21680 from adenosine A2A receptor in bovine brain membranes; format: cell membranes, Bos taurus
# Homo sapiens = organism: Homo sapiens; experiment: Selectivity ratio of Ki for human cloned adenosine A2A receptor to Ki for human cloned adenosine A3 receptor
# Procedure, shortened: (§3)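 Ki values from radioligand displacement at hA1 ([3H]DPCPX, Kd 3 nM), hA2A ([3H]NECA, Kd 30 nM) and hA3 ([125I]AB-MECA, Kd 1.4 nM) in CHO membranes. Five displacer concentrations in triplicate, Cheng-Prusoff conversion, means of four assays. Ratio taken as A1 or A2A Ki over A3 Ki.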
# [8] = target: Adenosine receptors; A1 & A3 (Homo sapiens) (UniProt P30542+P0DMS8); experiment: Selectivity ratio of Ki for human cloned adenosine A1 receptor to Ki for human cloned adenosine A3 receptor; procedure, shortened: as §3
# Sequence of Adenosine receptor A2a (Homo sapiens) (P29274 whole entry): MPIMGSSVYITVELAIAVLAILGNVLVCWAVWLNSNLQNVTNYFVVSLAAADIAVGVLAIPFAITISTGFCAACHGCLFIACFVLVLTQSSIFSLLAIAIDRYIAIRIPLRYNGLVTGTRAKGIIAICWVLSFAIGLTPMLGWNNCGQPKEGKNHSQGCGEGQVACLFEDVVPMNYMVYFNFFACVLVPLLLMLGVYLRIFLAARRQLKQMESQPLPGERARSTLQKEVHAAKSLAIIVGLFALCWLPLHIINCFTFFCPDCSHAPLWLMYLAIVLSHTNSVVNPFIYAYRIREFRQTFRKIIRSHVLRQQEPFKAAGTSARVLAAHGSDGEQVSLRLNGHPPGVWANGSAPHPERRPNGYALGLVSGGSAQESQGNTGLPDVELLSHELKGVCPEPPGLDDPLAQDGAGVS
Structure (SMILES),inhibition [1],Ki (Adenosine receptor A3 [2]),inhibition [3],IC50 (Adenosine receptor A3 [4]),inhibition [5],inhibition [6],Ki [7],Ratio Ki (Homo sapiens),Ratio Ki [8]
COc1ccc(NC(=O)Nc2nn(-c3ccccc3)c(=O)c3ccccc23)cc1,51%,60.6 nM,4%,28 nM,0%,,,,
O=C(Cc1ccccc1)Nc1nn(-c2ccccc2)c(=O)c2ccccc12,4%,,23%,,,28%,,,
COc1ccc(C(=O)Nc2nn(-c3ccccc3)c(=O)c3ccccc23)cc1,17%,,0%,,,10%,,,
O=C(Nc1ccccc1Cl)Nc1nn(-c2ccccc2)c(=O)c2ccccc12,3%,,0%,,,49%,,,
COc1ccccc1CNC(=O)Nc1nn(-c2ccccc2)c(=O)c2ccccc12,28%,274 nM,28%,,,,,,
COc1ccccc1NC(=O)Nc1nn(-c2ccccc2)c(=O)c2ccccc12,17%,8.9 nM,0%,17 nM,16%,,,,
O=C(Nc1ccccc1)Nc1nc2ccccc2n2c(=O)n(-c3ccccc3)nc12,,,,,,,2300 nM,,
O=C(NCc1ccccc1)Nc1nn(-c2ccccc2)c(=O)c2ccccc12,23%,29.6 nM,20%,1.15 nM,34%,,,,
O=C(Nc1ccc(Cl)cc1)Nc1nn(-c2ccccc2)c(=O)c2ccccc12,9%,,10%,,,13%,,,
O=C(Nc1nn(-c2ccccc2)c(=O)c2ccccc12)c1ccc(Cl)cc1,17%,,26%,,,17%,,,
O=C(Nc1nn(-c2ccccc2)c(=O)c2ccccc12)c1ccco1,41%,,23%,,,8%,,,
COc1cccc(NC(=O)Nc2nn(-c3ccccc3)c(=O)c3ccccc23)c1,28%,9.75 nM,45%,18 nM,57%,,,,
Nc1nc2ccccc2n2c(=O)n(-c3ccccc3)nc12,,490 nM,,,,,,,
O=C(Nc1nn(-c2ccccc2)c(=O)c2ccccc12)c1ccccc1,35%,1100 nM,44%,,,,,,
COc1ccc(OC)c(NC(=O)Nc2nn(-c3ccccc3)c(=O)c3ccccc23)c1,19%,0.776 nM,0%,8.25 nM,0%,,,10000,10000
Nc1nn(-c2ccccc2)c(=O)c2ccccc12,45%,,24%,,,8%,,,
COc1ccc(NC(=O)Nc2nn(-c3ccccc3)c(=O)c3ccccc23)c(OC)c1,33%,,29%,,,33%,,,
Cc1ccc(NC(=O)Nc2nn(-c3ccccc3)c(=O)c3ccccc23)cc1,0%,,29%,,,45%,,,
CC(=O)Nc1nn(-c2ccccc2)c(=O)c2ccccc12,14%,,52%,,,0%,,,
O=C(Nc1ccccc1)Nc1nn(-c2ccccc2)c(=O)c2ccccc12,42%,178 nM,44%,,,,,,
Cc1ccccc1NC(=O)Nc1nn(-c2ccccc2)c(=O)c2ccccc12,28%,,20%,,,22%,,,
CC(=O)N(C(C)=O)c1nn(-c2ccccc2)c(=O)c2ccccc12,10%,,47%,,,0%,,,

# — ChEMBL document CHEMBL1764987, “The identification of the 2-phenylphthalazin-1(2H)-one scaffold as a new decorable core skeleton for the design of potent and selective human A3 adenosine receptor antagonists” (J Med Chem, 2011)
